T cruzi inh = T. cruzi replication inhibition. 300,000 compounds, 1.4% hits. T. cruzi beta-gal in NIH3T3, luminescence, 90 h. inhibition, % (concentration not given with the values);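 active = mean inhibition across valid replicates above about 55%, limit read from the data; inconclusive = mean below that limit but half or more replicates reach it; inactive = mean below it, under half of replicates reach it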;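 note: signal also drops with host cell toxicity which is not excluded here; 0% = plate median of DMSO wells and 100% = zero luminescence signal; higher percent means less beta-gal luminescence so fewer parasites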
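Read-out: Parasite load inhibition, % | Test system: Mouse NIH/3T3 fibroblasts infected with β-gal-expressing T. cruzi Tulahuen C4 | Amount: 5,000 cells/well | Medium: DMEM, 2% fetal bovine serum | Signal: GalScreen β-gal luminescence, detergent lysis, 60 min | Timing: 3 h attach, ≥90 h co-culture | Also added: Tulahuen C4 trypomastigotes, 5000/well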
NALP1 yeast inh = inhibitors of NALP1 inflammasome in yeast; S. cerevisiae NALP1/ASC/caspase-1 growth, X-gal OD620, 72 h; inhibition, % at 10 µM; 280,000 compounds, 0.61% hits; AID 2071; in the data active = inhibition mostly above about 24%, no sharp cut-off; inactive = mostly below about 32%
Calb FLC = C. albicans growth modulation with fluconazole. C. albicans CaCi-2 + fluconazole, Alamar Blue growth, 48 h. growth inhibition, % (no concentration beside the values). 300,000 compounds, 0.57% hits. AID 1979;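 active = growth inhibition above about 58% in most replicates, limit read from the data, passing the limit was not always enough; inconclusive = exactly half the replicates above a set limit; inactive = most replicates below a set limit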;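 note: all wells also contain fluconazole at 8 µg/ml as a sub-toxic cotreatment; 0% = median of DMSO wells and 100% = median of geldanamycin control wells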
PolyA inhibitor = yeast polyadenylation inhibition; S. cerevisiae SKY197-pL101 polyadenylation reporter, beta-gal luminescence; efflux-impaired pdr1/pdr3 knockout yeast; score 100 = 6 SD above DMSO; activity score, % at 12 µM; 300,000 compounds, 0.02% hits;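 active = lowest replicate activity score at least 50, where 100 means six control SD above control mean; inconclusive = lowest score under 50 but half or more replicates reach 50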;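 note: yeast exposed to compound for 9 h at 30 °C; higher score means more reporter readthrough which indicates perturbed polyadenylation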
L major viab = Leishmania major promastigote growth inhibition | Leishmania major promastigotes, resazurin fluorescence viability | 200,000 compounds, 9% hits | inhibition, % at 10 µM; in the data active = inhibition above about 50%;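 note: promastigotes grown with compound for 44 hours at 28 °C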
NLRP3 yeast inh = inhibitors of NALP3 inflammasome in yeast. inhibition, % at 10 µM. 330,000 compounds, 0.39% hits. AID 2825. Yeast reconstituted NLRP3/ASC/caspase-1, beta-gal luminescence, 24 h;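 active = inhibition of 50% or more; inactive = inhibition below 50%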;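 note: plate controls were induced DMSO wells for no effect and uninduced yeast grown without galactose for full effect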
The depositor's hits bear a star. The sample as a whole holds a higher share of hits than the screen did.

CN1CCc2nc(N)c(C#N)c(-c3ccccc3)c2C1 was read as T cruzi inh -10.3, NALP1 yeast inh 27.8, Calb FLC -4.3, PolyA inhibitor 14.8, L major viab -3.7 and NLRP3 yeast inh 18.6.
For CCC(C)OC(=O)c1c(N)n(Cc2cccs2)c2nc3ccccc3nc12 (stereo unspecified) the results were T cruzi inh 39.4, NALP1 yeast inh 25.3, Calb FLC 3.7, PolyA inhibitor 3.5, L major viab 90.8* and NLRP3 yeast inh 16.6.
CCC(C)n1c(O)c(/C=N/N2CCOCC2)c(=O)[nH]c1=S (stereo unspecified) was read as T cruzi inh -2.0, NALP1 yeast inh 18.6, Calb FLC -22.0, PolyA inhibitor 27.2, L major viab 54.9* and NLRP3 yeast inh -10.3.
Screening O=C(N/N=C/c1c(O)n(Cc2ccc(F)cc2)c(=S)[nH]c1=O)c1ccncc1 returned T cruzi inh -11.2, NALP1 yeast inh 8.1, Calb FLC -1.1, PolyA inhibitor -19.0 and NLRP3 yeast inh 7.8.
`Cc1cc(Cl)ccc1OCCCC(=O)NCc1cccs1` gave T cruzi inh 17.7, NALP1 yeast inh 29.9, Calb FLC -9.9, PolyA inhibitor 8.4, L major viab 59.8* and NLRP3 yeast inh 32.1.
Cc1cccc(CNCCc2ccccc2)n1 was read as T cruzi inh -22.5, NALP1 yeast inh 19.2, Calb FLC 0.1, PolyA inhibitor 23.4, L major viab 68.7* and NLRP3 yeast inh -4.8.
Screening COC(=O)C1=C(c2cc3ccccc3s2)C[C@@H]2CC[C@H]1N2C(=O)NCc1ccc(C(F)(F)F)cc1 returned T cruzi inh 57.4*, Calb FLC 12.7, PolyA inhibitor -7.5 and NLRP3 yeast inh 14.1.
`Cc1nc2ccccc2c(=O)n1/N=C/c1cc(Br)cc(Br)c1O` gave T cruzi inh -10.5, Calb FLC 6.6, PolyA inhibitor -42.0 and NLRP3 yeast inh 12.5.
For O=C(CCCOc1ccc(Cl)cc1Cl)N1CCC2(CC1)OCCO2 the results were T cruzi inh -4.3, NALP1 yeast inh -4.2, Calb FLC -0.6, PolyA inhibitor 2.9, L major viab -5.4 and NLRP3 yeast inh 18.0.
`CCCCCCN=Cc1c(O)n(C)c(=O)n(C)c1=O` gave T cruzi inh 9.0, NALP1 yeast inh -16.0, Calb FLC -16.2, PolyA inhibitor 2.2, L major viab -7.2 and NLRP3 yeast inh 11.8.
`Nc1c(C(=O)NCCc2ccccc2)c2nc3ccccc3nc2n1CCN1CCOCC1` gave T cruzi inh 32.7, NALP1 yeast inh 13.2, Calb FLC 1.9, PolyA inhibitor 0.9, L major viab 23.7 and NLRP3 yeast inh 7.1.
Screening ClCC(Br)CBr (stereo unspecified) returned NLRP3 yeast inh -11.1.
`CCOC(=O)C1(CCc2ccccc2)CCN(Cc2ccc3c(c2)OCCO3)CC1` gave T cruzi inh 23.0, NALP1 yeast inh 19.8, Calb FLC -29.7, PolyA inhibitor -18.4, L major viab 84.3* and NLRP3 yeast inh 37.8.
CCN1CCN(C(c2cccs2)C(C)NC(=O)Oc2ccccc2)CC1 (stereo unspecified) was read as T cruzi inh -24.9, NALP1 yeast inh 29.8, Calb FLC -5.6, PolyA inhibitor 6.0, L major viab 20.5 and NLRP3 yeast inh 8.6.
Screening Cc1nc2ccccc2c(=O)n1-c1ccncc1 returned T cruzi inh -3.0, Calb FLC 0.4, PolyA inhibitor -7.7 and NLRP3 yeast inh 5.3.
`COC(=O)C1=C(c2cccc(C#N)c2)C[C@@H]2CC[C@H]1N2C(=O)N1CCc2cc(OC)c(OC)cc2C1` gave NLRP3 yeast inh -0.1.
CCC(C)N1C(=O)/C(=C/c2ccc3c(c2)CCN3CCCCl)C(=O)NC1=S (stereo unspecified) was read as T cruzi inh -1.7, NALP1 yeast inh 11.9, Calb FLC -5.5, PolyA inhibitor -0.6 and L major viab 55.4*.
CCCCCCN1CCN(c2ccc(Cl)cc2)CC1 was read as T cruzi inh 9.7, NALP1 yeast inh -0.6, Calb FLC -34.4, PolyA inhibitor -12.7, L major viab 82.5* and NLRP3 yeast inh 2.2.
CCC(C)n1c(O)c(/C=N/Nc2ccccc2)c(=O)[nH]c1=S (stereo unspecified) was read as T cruzi inh -5.2, NALP1 yeast inh 7.5, Calb FLC 8.7, PolyA inhibitor -10.1, L major viab 81.3* and NLRP3 yeast inh 2.3.
`O=c1c(/C=N/N2CCOCC2)c(O)n(-c2ccccc2)c(=S)n1-c1ccccc1` gave T cruzi inh -8.0, NALP1 yeast inh 5.7, Calb FLC 3.5, PolyA inhibitor 21.5, L major viab -6.5 and NLRP3 yeast inh 11.9.
Screening CC(Cc1ccccc1Sc1ccccc1O)N(C)C (stereo unspecified) returned T cruzi inh -2.7, NALP1 yeast inh -3.8, Calb FLC 4.2, PolyA inhibitor 0.3, L major viab 99.8* and NLRP3 yeast inh 27.1.
Screening CCOc1ccc([N+](=O)[O-])cc1CNCCc1ccccc1 returned T cruzi inh 29.6, NALP1 yeast inh 11.8, Calb FLC -41.8, PolyA inhibitor -3.2, L major viab 96.5* and NLRP3 yeast inh 11.7.
`CCN(CC)c1ccc(CNCCc2ccc(F)cc2)cc1` gave T cruzi inh 52.5, NALP1 yeast inh 22.4, Calb FLC -19.7, PolyA inhibitor -4.7, L major viab 95.8* and NLRP3 yeast inh 35.1.
Screening CCOc1ccc(-n2c(O)c(C=NCCN(CC)CC)c(=O)[nH]c2=O)cc1 returned T cruzi inh -0.4, NALP1 yeast inh 3.1, Calb FLC -3.6, PolyA inhibitor -14.2, L major viab -2.3 and NLRP3 yeast inh 0.8.
For Cc1nn(Cc2ccccc2)c(Cl)c1C(=O)OCC(=O)Nc1cccc2ccccc12 the results were T cruzi inh -18.2, NALP1 yeast inh 18.0, Calb FLC 3.6, PolyA inhibitor 10.8, L major viab -2.5 and NLRP3 yeast inh -9.8.
For CN(CCOc1ccc(C=C2C(=O)NC(=O)NC2=O)cc1)c1ccccn1 the results were T cruzi inh -5.9, NALP1 yeast inh -9.9, Calb FLC -33.2, PolyA inhibitor 2.3, L major viab 1.2 and NLRP3 yeast inh 22.9.
Screening Fc1ccc(C(OCCN2CCCC2)c2ccc(Br)cc2)cc1 (stereo unspecified) returned T cruzi inh 18.7, NALP1 yeast inh 47.1*, Calb FLC -2.6, PolyA inhibitor -10.5, L major viab 99.6* and NLRP3 yeast inh 41.5.
Screening c1ccc2sc(C3CCNCC3)nc2c1 returned T cruzi inh 64.0*, NALP1 yeast inh -1.9, Calb FLC -7.8 and PolyA inhibitor -8.7.
Screening CN(C)[C@@H]1C(=O)C(C(N)=O)=C(O)[C@@]2(O)C(=O)C3=C(O)c4c(O)ccc(Cl)c4[C@@](C)(O)C3C[C@@H]12 (stereo partly specified) returned NALP1 yeast inh 132.0* and L major viab -4.6.

Bioassay records as filed in PubChem.
